Legend:
Type in all cases: functional
[1] = organism: Cavia porcellus; assay: Concentration needed to elicit a 75% increase beyond control in coronary flow in ''Langendorff'', guinea pig heart (in vitro)
In short: (§1)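 Isolated Langendorff-perfused guinea pig hearts infused with a range of drug concentrations; force (g), rate (beats/min) and coronary flow (mL/min) recorded. A linear regression of percent-control flow gives C175, the micromolar concentration raising flow to 175% of control, reported only if within the tested range. Raw data analysed by paired t tests.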

[2] = tested on: Rattus norvegicus; assay: Ability to lower blood pressure in the spontaneously hypertensive rat (SHR) at 10 mg/kg (p.o.); conditions: route oral
In short: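 Spontaneously hypertensive rats dosed orally at the stated dose; read-out is the maximum fall in blood pressure (mmHg), with significance shown as P.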

[3] = organism: Cavia porcellus; assay: Concentration needed to achieve a 75% increase in coronary blood flow in 'Langendorff', guinea pig heart (in vitro negative inotropic activity); in short: as §1
[4] = organism: Cavia porcellus; assay: Concentration needed to achieve a 75% increase in coronary blood flow in 'Langendorff', guinea pig heart (in vitro Negative inotropic potency); in short: as §1
[5] = tested on: Rattus norvegicus; assay: Ability to lower blood pressure in the spontaneously hypertensive rat (SHR) at 30 mg/kg (p.o.); conditions: route oral
In short: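 Spontaneously hypertensive rats were given a single oral dose of the compound. The read-out was the maximum fall in blood pressure, in mmHg, after that dose. A P value for significance was reported with each value.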

SMILES	C175 [1]	Max fall in blood pressure [2]	Contractile force, % of control [3]	P (Ei) [4]	Max fall in blood pressure [5]	Control [3]
COc1ccc(C#CCCc2ccccc2)c(CCCN(C)CCc2ccc(OC)c(OC)c2)c1	1.25 µM	12 mmHg	100%	>0.5		
COc1ccc(C#Cc2ccccc2)c(CC(C)N(C)CCCCc2ccccc2)c1 (configuration not stated)	2.75 µM		90%	>0.05	74 mmHg	
COc1ccc(C#Cc2ccc(C(F)(F)F)cc2)c(CC(C)N(C)CCc2ccc(OC)c(OC)c2)c1 (configuration not stated)	2 µM		90%	>0.5	49 mmHg	
COc1ccc(CCN(C)C(C)Cc2ccccc2C#Cc2ccccc2)cc1OC (configuration not stated)	0.2 µM	13 mmHg	90%	>0.05		
CCCCCCN(C)C(C)Cc1cc(OC)ccc1C#Cc1ccccc1 (configuration not stated)	>3 µM	48 mmHg				
COc1ccc(C#Cc2ccc(SC)cc2)c(CC(C)N(C)CCc2ccc(OC)c(OC)c2)c1 (configuration not stated)	0.55 µM		80%	0.5	45 mmHg	
COc1ccc(C#Cc2ccccc2)c(CC(C)N(C)CCc2ccccc2)c1 (configuration not stated)	0.5 µM	43 mmHg	115%	>0.5		
COc1ccc(C#Cc2ccc(Cl)cc2)c(CC(C)N(C)CCc2ccc(OC)c(OC)c2)c1 (configuration not stated)	0.3 µM		85%	>0.5	46 mmHg	
COc1ccc(C#Cc2ccccc2)c(CC(C)NCCc2ccc([N+](=O)[O-])cc2)c1 (configuration not stated)	>3 µM		>66%	<0.05 Ei	66 mmHg	
COc1cccc(CC(C)NCCc2ccc(OC)c(OC)c2)c1 (configuration not stated)	>10 µM				18 mmHg	
COc1ccc(C#Cc2ccccc2)c(CCCN(C)C)c1	0.3 µM		110%	>0.5	22 mmHg	
COc1ccc(CCN(C)C(C)CCc2cc(F)ccc2C#Cc2ccccc2)cc1OC (configuration not stated)	0.34 µM		85%	0.45	50 mmHg	
COc1ccc(C#Cc2ccccc2)c(CC(C)NCCc2cccc3ccccc23)c1 (configuration not stated)	0.083 µM		77%	0.003	48 mmHg	
COc1cccc(CCNC(C)Cc2cc(OC)ccc2C#Cc2ccccc2)c1 (configuration not stated)	0.004 µM	56 mmHg	115%	0.019		
CCCCN(CCc1ccc(OC)c(OC)c1)C(C)Cc1cc(OC)ccc1C#Cc1ccccc1 (configuration not stated)	>3 µM				49 mmHg	
COc1ccc(C#Cc2ccccc2)c(CC(C)N(C)CCCc2ccccc2)c1 (configuration not stated)	2.5 µM		95%	>0.5	52 mmHg	
COc1ccc(C#Cc2ccccc2)c(CC(C)N(C)CCc2cccc3ccccc23)c1 (configuration not stated)	0.19 µM		61%	0.005		
COc1cc(CCN(C)C(C)CCc2cc(OC)ccc2C#Cc2ccccc2)cc(OC)c1 (configuration not stated)	0.095 µM		105%	0.15	42 mmHg	
COc1ccc(C#Cc2ccccc2)c(CCC(C)NCCc2ccc(OC)c(OC)c2)c1 (configuration not stated)	0.07 µM		123%	0.001	20 mmHg	
COc1cc(CCNC(C)CCc2cc(OC)ccc2C#Cc2ccccc2)cc(OC)c1 (configuration not stated)	2.1 µM		87%	0.045	34 mmHg	
COc1ccc(C#Cc2ccccc2)c(CCN(C)C)c1	3 µM			>0.05	18 mmHg	90%

Source: ChEMBL document CHEMBL1124060, “2-Ethynylbenzenealkanamines. A new class of calcium entry blockers” (1988)
